Data on 1 compound can be found in ChEMBL document CHEMBL5678798 (Clin Cancer Res, 2009).

Calls of active or inactive are those of the source. No cut-off for these calls is given here. Some results are limits rather than exact numbers.

One series deals with Focal adhesion kinase 1 (Homo sapiens, UniProt Q05397). The experiment in a line: Inhibition of N-terminal 6His-tagged recombinant human FAK (411 to 686 residues) expressed in baculovirus infected Sf21 cells by filter binding assay.
The nature of series [1]: Antiproliferative activity against human HuNS1 cells assessed as reduction in cell viability after 72 hrs by CellTiter-Glo assay. To be noted: HuNS1, 72 h. The series is classed as functional, cell-based. The method, boiled down:
(§1)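 Cells seeded in 96-well plates, left overnight at 37°C, then exposed to a range of test concentrations for 72 h. Viability read by CellTiter-Glo luminescence; IC50 from four-parameter curve fit. Lines kept at 37°C, 5% CO2, in recommended growth medium.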

Series [2] addresses Death-associated protein kinase 2 (Homo sapiens) (UniProt Q9UIK4). The experiment in a line: Inhibition of N-terminal GST-tagged recombinant human full length DAPK2 expressed in baculovirus infected Sf21 cells at 3 uM by filter binding assay relative to control. The method, boiled down:
(§2)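 Outsourced single-concentration screen in a commercial panel of 233 protein kinases, run as radiometric filter-binding activity assays. Test agent was tested at 0.3 or 3 µmol/L, as given in each line, from a 10 mmol/L DMSO stock. Activity is expressed as percent inhibition relative to control.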

The target of series [3] is Serine/threonine-protein kinase MRCK beta (Homo sapiens) (UniProt Q9Y5S2). The experiment in a line: Inhibition of N-terminal His6-tagged recombinant human MRCKbeta (1 to 473 residues) expressed in baculovirus infected Sf21 cells at 0.3 uM by filter binding assay relative to control.
Series [4] has as its target Insulin receptor (Mus musculus) (UniProt P15208). To be noted: CD-1, dose 30.0 mg/kg, route po, time 2-24 hrs.
The nature of series [5]: Toxicity in nu/nu CD-1 mouse xenografted with human BXPC-3 cells assessed as reduction in body weight at 30 mg/kg, po for 21 days relative to control. The series is classed as organism-based. Conditions: in vivo, 504 h, time 21 day.
A further series has as its system MDA-MB-468. Kind of series: Antiproliferative activity against human MDA-MB-468 cells assessed as reduction in cell viability after 72 hrs by CellTiter-Glo assay. The series is classed as functional, cell-based. To be noted: MDA-MB-468, 72 h. The method, boiled down: as §1
A further series relates to COLO 205. Kind of series: Induction of cell cycle arrest in human COLO 205 cells assessed as cells accumulation at S phase at 1 umol/L incubated for 48 hrs by propidium iodide staining based flow cytometric analysis (reference value: 9%). It counts as functional. Conditions: dose 1 µmol/L, at 1 µM. The method, boiled down:
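COLO 205, MCF-7 or NCI-H929 cells seeded in 96-well plates overnight at 37°C, then exposed to DMSO or increasing compound concentrations for 24 or 48 h. Fixed and stained with propidium iodide (Vindelov method), then analysed by flow cytometry for sub-G1, G1, S and G2-M fractions. Experiment repeated twice.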

In series [6] the target is Serine/threonine-protein kinase 17A (Homo sapiens) (UniProt Q9UEE5). The experiment in a line: Inhibition of N-terminal 6His-tagged recombinant full-length human DRAK1 expressed in baculovirus infected Sf21 cells at 3 uM by filter binding assay relative to control. The method, boiled down:
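KinaseProfiler panel of 233 kinases: radiometric filter-binding activity assays with compound at 0.3 or 3 µmol/L. Read-out is percent inhibition.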

In series [7] the target is Tyrosine-protein kinase JAK2 (Homo sapiens, UniProt O60674). The experiment in a line: Inhibition of JAK2 (unknown origin).
The target of series [8] is Ephrin type-A receptor 4 (Homo sapiens) (UniProt P54764). Kind of series: Inhibition of N-terminal His6-tagged recombinant human EphA4 (601 to 892 residues) expressed in baculovirus infected Sf21 cells at 3 uM by filter binding assay relative to control.
Series [9] can be described thus: Inhibition of recombinant mouse N-terminal 6His-tagged full length P110alpha/full length mouse […] expressed in baculovirus infected Sf21 cells at 3 uM by filter binding assay relative to control. To be noted: condition cancer.
The target in series [10] is Testis-specific serine/threonine-protein kinase 2 (Homo sapiens) (UniProt Q96PF2). Kind of series: Inhibition of N-terminal His6-tagged recombinant full length human TSSK2 expressed in baculovirus infected Sf21 cells at 0.3 uM by filter binding assay relative to control. The gist of the method:
as §2

Series [11] in a line: In vivo inhibition of IGF1R in mouse NIH-3T3/LISN cells xenografted in IGF1-stimulated nu/nu CD-1 mouse assessed as reduction in IGF1R phosphorylation at 3.5 umol/L blood compound concentration pretreated for 4 hrs followed by IGF1 stimulation and measured after 10 min by […] relative to control. To be noted: dose 3.5 µmol/L; time 250 min; 4.167 h; at 3.5 µM. The series is classed as functional. The gist of the method:
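Female nu/nu CD-1 mice, three per group, bearing ~500 mm3 tumors, given one oral dose of compound or vehicle. At 4 h, 10 µg hIGF-I i.v. via tail vein; saline controls. Tumor and blood taken 10 min later. Tumor lysates in RIPA captured on anti-IGF-IR plates and probed with europium anti-phosphotyrosine. Phospho/total IGF-IR expressed as % of ligand-stimulated control. Blood levels by LC-MS/MS.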

The target in series [12] is Serine/threonine-protein kinase PLK1 (Homo sapiens) (UniProt P53350). Kind of series: Inhibition of N-terminal 6His-tagged recombinant human Plk1 expressed in baculovirus infected Sf21 cells at 0.3 uM by filter binding assay relative to control. The method, boiled down: as §2
Another series has as its system KMS-12-BM. Kind of series: Antiproliferative activity against human KMS-12-BM cells assessed as reduction in cell viability after 72 hrs by CellTiter-Glo assay. The series is classed as functional, cell-based. The gist of the method: as §1
Series [13] deals with Tyrosine-protein kinase receptor UFO (Homo sapiens) (UniProt P30530). Kind of series: Inhibition of N-terminal His6-tagged recombinant human Axl (473 to end residues) expressed in Sf21 cells at 3 uM by filter binding assay relative to control.
Series [14] addresses MAP kinase-activated protein kinase 2 (Homo sapiens, UniProt P49137). Kind of series: Inhibition of MAPKAPK2 (unknown origin).

Ephrin type-A receptor 4 (Homo sapiens), sequence (P54764 whole entry, the tested form may be a part): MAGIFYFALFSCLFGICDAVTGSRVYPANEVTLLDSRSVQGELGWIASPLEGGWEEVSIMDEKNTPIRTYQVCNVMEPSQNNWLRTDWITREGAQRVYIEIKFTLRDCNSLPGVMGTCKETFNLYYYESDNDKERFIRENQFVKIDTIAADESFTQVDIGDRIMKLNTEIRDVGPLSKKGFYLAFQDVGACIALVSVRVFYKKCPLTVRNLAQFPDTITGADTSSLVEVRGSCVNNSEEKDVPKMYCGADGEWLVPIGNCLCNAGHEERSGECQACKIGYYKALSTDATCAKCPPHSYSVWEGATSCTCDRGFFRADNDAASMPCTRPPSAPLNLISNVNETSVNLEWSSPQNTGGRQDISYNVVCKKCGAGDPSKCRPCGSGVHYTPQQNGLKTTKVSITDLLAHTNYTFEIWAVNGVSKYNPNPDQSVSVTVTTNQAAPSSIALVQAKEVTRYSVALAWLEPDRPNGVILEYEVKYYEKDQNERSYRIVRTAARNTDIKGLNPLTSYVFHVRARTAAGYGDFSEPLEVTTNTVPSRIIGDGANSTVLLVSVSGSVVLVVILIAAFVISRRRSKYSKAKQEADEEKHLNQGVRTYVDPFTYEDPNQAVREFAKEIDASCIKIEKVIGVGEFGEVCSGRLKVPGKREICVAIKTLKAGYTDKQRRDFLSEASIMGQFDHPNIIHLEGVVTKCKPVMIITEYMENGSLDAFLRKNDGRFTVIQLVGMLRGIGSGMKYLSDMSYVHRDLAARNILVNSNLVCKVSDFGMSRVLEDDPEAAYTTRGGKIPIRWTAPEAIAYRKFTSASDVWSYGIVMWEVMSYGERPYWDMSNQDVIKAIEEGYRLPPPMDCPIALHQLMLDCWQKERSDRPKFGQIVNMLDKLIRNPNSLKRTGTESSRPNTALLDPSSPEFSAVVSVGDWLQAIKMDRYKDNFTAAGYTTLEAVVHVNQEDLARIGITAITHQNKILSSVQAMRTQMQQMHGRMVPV
Focal adhesion kinase 1, sequence (Q05397 whole entry, the tested form may be a part): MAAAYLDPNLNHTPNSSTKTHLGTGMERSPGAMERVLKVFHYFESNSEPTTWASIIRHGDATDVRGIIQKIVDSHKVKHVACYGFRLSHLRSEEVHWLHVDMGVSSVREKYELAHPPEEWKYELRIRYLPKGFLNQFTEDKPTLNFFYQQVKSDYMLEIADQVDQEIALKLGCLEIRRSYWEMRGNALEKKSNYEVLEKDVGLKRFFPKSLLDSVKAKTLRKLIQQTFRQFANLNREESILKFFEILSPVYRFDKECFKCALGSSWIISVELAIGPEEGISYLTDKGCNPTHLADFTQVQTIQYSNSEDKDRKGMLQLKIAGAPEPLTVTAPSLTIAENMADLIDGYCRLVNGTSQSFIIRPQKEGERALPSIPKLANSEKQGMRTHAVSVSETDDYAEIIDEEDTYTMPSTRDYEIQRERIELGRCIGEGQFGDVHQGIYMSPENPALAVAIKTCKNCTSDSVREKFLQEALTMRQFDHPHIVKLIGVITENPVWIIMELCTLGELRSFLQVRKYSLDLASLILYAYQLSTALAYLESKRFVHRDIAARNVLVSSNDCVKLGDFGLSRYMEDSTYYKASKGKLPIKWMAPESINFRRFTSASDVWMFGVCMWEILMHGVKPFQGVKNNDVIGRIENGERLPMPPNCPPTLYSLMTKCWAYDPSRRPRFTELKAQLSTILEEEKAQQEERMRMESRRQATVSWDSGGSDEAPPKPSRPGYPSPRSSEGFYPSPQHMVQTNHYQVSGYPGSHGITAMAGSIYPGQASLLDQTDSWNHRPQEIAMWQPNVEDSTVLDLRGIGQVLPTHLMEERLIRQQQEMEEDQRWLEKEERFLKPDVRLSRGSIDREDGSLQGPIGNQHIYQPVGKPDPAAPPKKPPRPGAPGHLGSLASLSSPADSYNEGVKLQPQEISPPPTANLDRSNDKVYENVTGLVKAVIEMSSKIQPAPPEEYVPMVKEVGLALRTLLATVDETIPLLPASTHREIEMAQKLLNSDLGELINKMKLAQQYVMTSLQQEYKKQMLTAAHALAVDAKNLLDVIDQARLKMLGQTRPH
Serine/threonine-protein kinase MRCK beta (Homo sapiens), sequence (Q9Y5S2 whole entry, the tested form may be a part): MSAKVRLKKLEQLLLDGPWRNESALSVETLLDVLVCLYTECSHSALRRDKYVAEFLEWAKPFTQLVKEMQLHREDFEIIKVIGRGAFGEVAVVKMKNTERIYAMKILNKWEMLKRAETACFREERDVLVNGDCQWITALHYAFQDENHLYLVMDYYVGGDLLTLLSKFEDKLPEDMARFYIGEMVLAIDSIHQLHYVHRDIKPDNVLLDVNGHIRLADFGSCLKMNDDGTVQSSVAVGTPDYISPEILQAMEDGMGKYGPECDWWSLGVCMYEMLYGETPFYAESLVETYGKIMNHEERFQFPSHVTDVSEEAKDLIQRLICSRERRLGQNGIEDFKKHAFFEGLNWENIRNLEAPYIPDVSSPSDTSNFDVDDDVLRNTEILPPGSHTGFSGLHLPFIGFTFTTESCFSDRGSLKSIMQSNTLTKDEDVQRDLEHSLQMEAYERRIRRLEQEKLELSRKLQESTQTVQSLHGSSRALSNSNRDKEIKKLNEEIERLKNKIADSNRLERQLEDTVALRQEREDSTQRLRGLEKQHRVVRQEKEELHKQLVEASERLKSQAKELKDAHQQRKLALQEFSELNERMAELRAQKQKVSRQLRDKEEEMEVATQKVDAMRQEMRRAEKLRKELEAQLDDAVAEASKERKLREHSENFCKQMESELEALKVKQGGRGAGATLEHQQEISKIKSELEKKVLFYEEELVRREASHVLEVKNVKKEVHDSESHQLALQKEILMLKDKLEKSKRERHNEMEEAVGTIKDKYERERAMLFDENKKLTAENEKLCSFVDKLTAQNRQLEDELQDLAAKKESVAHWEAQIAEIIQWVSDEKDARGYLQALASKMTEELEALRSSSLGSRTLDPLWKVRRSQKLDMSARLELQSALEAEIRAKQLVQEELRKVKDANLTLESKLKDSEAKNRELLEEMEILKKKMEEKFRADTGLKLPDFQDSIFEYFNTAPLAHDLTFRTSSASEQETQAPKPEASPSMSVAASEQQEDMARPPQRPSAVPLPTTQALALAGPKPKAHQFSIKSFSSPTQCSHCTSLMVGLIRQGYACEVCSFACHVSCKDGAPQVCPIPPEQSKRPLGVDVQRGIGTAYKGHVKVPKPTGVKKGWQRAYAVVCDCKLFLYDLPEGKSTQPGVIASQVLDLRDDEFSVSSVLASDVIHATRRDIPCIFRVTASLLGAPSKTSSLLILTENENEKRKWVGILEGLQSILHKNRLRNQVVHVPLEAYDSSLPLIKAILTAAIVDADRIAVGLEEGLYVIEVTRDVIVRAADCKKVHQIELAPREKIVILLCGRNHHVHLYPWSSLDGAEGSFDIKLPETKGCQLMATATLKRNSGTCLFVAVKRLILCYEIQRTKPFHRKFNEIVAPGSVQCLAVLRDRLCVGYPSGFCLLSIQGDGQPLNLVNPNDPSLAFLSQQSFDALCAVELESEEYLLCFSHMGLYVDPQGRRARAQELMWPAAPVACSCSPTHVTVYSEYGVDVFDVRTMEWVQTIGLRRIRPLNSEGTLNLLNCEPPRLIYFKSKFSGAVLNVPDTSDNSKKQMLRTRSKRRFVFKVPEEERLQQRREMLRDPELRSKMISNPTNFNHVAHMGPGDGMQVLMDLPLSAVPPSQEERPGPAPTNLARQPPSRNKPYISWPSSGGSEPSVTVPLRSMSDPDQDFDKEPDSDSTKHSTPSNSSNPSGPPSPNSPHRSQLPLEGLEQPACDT
Tyrosine-protein kinase JAK2, sequence (O60674 whole entry, the tested form may be a part): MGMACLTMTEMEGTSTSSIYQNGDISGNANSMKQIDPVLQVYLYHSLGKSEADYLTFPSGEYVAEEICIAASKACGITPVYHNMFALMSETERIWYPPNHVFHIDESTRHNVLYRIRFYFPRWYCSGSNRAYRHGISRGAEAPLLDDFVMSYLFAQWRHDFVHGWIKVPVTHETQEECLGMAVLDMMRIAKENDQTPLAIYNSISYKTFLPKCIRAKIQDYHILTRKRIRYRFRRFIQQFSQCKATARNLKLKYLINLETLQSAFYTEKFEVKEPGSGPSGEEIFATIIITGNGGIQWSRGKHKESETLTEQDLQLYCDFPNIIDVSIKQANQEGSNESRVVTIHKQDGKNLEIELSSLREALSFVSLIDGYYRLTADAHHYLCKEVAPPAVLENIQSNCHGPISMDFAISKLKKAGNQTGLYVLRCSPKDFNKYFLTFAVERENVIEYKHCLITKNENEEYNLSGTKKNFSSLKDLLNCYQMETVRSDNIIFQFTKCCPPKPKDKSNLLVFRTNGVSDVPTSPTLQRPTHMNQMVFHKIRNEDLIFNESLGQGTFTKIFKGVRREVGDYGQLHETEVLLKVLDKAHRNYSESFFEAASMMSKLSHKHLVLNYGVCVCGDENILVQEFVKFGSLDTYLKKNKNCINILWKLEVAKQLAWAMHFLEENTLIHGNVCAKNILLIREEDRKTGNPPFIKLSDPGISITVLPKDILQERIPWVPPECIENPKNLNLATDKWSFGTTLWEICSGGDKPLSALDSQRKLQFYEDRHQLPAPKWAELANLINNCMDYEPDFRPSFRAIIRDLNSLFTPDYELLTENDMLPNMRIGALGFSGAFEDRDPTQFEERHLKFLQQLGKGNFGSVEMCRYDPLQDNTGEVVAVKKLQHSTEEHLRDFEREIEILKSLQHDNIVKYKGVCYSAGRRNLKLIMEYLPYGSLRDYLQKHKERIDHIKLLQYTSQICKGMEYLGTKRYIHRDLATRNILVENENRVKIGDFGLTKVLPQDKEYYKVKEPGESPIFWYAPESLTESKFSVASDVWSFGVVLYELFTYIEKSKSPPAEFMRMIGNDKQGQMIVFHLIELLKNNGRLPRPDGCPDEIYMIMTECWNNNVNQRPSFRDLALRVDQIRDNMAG

On to `CCc1cc(Nc2nccc(-c3c(-c4ccc(OC)c(C(=O)Nc5c(F)cccc5F)c4)nc4ccccn34)n2)c(OC)cc1N1CCC(N2CCN(S(C)(=O)=O)CC2)CC1`, for which the IC50 at Focal adhesion kinase 1 is 0.362 µM; in series [1], more than 30 µM; with MDA-MB-468, more than 20 µM; in [7], more than 16 µM; with KMS-12-BM, 0.113 µM; in [14], more than 25 µM. Moreover, the inhibition in [2] is 4%; in series [3] it was -10%; in [6], 10%; in series [8] it was -10%; in [10], 4%; in [12], -8%. In addition, in series [13], the inhibition is 1%. Besides, the inhibition result in [4] is “inactive”. In addition, the Activity entry was “Non-Toxic” in series [5] and 6% in the series on COLO 205. Besides, the inhibition at 3 µM in series [9] amounted to 0%. Besides, the “inhibition (INH)” value in [11] is given as 100%.
